From ChEMBL document CHEMBL1141840, “Antifungal metabolites from the marine sponge Pachastrissa sp.: new bengamide and bengazole derivatives” (1999)
≈ marks a conversion by molar mass, not a printed value. Calls of active or inactive are those of the source. No cut-off for these calls is given here.

How the values were obtained:
Candida albicans = assay: Antifungal activity against Candida albicans CIP 118079 after 24 hrs by liquid-phase turbidimetric system; format: functional; settings: for MIC: CIP 118079, 24 h
Summary of the method: (§1)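 Fungal growth followed in liquid culture by turbidimetry, read automatically every 30 min over 24 h, with compounds tested at various concentrations.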

Saccharomyces cerevisiae = assay: Antimicrobial activity against Saccharomyces cerevisiae ATCC 28383 after 24 hrs by liquid-phase turbidimetric system; format: functional, organism-based; summary of the method: as §1

Row | MIC (Candida albicans) [µg/mL] | SMILES | Activity (Saccharomyces cerevisiae) | Activity (Candida albicans)
1 | 0.8 (≈ 1.53 µM) | CCCCCCCCCCCCCCC(=O)O[C@H](C[C@H](O)[C@H](O)[C@H](C)O)c1coc(Cc2cnco2)n1 | inactive | 
2 | 0.8 (≈ 1.49 µM) | CC(C)CCCCCCCCCCCCC(=O)O[C@H](C[C@H](O)[C@H](O)[C@H](C)O)c1coc(Cc2cnco2)n1 | inactive | 
3 | 0.8 (≈ 1.53 µM) | CC(C)CCCCCCCCCCCC(=O)O[C@H](C[C@H](O)[C@H](O)[C@H](C)O)c1coc(Cc2cnco2)n1 | inactive | 
4 | 0.8 (≈ 1.49 µM) | CCCCCCCCCCCCCCCC(=O)O[C@H](C[C@H](O)[C@H](O)[C@H](C)O)c1coc(Cc2cnco2)n1 | inactive | 
5 | 0.8 (≈ 1.53 µM) | CCCCCCCCCCCCCCC(=O)O[C@@H](C)[C@@H](O)[C@@H](O)C[C@@H](O)c1coc(Cc2cnco2)n1 | inactive | 
6 | 0.8 (≈ 1.57 µM) | CCCCCCCCCCCCCC(=O)O[C@H](C[C@H](O)[C@H](O)[C@H](C)O)c1coc(Cc2cnco2)n1 | inactive | 
7 | 0.8 (≈ 1.49 µM) | CCCCCCCCCCCCCCCC(=O)O[C@@H](C)[C@@H](O)[C@@H](O)C[C@@H](O)c1coc(Cc2cnco2)n1 | inactive | 

The next lines start with the compound.

Row | SMILES | MIC (Candida albicans) [µg/mL] | Activity (Saccharomyces cerevisiae) | Activity (Candida albicans)
8 | CCCCCCCCCCCCCC(=O)O[C@H]1CC[C@H](NC(=O)[C@H](OC)[C@H](O)[C@@H](O)[C@H](O)/C=C/C(C)C)C(=O)N(C)C1 |  | inactive | inactive
9 | CC(C)CCCCCCCCCCCC(=O)O[C@@H](C)[C@@H](O)[C@@H](O)C[C@@H](O)c1coc(Cc2cnco2)n1 | 0.8 (≈ 1.53 µM) | inactive | 
10 | CC(C)CCCCCCCCCCCCC(=O)O[C@@H](C)[C@@H](O)[C@@H](O)C[C@@H](O)c1coc(Cc2cnco2)n1 | 0.8 (≈ 1.49 µM) | inactive | 
11 | CO[C@@H](C(=O)N[C@H]1CC[C@H](OC(=O)CCCCCCCCCCCC(C)C)CNC1=O)[C@H](O)[C@@H](O)[C@H](O)/C=C/C(C)C |  | inactive | inactive
12 | CCCCCCCCCCCCCC(=O)O[C@H]1CC[C@H](NC(=O)[C@H](OC)[C@H](O)[C@@H](O)[C@H](O)/C=C/C(C)C)C(=O)NC1 |  | inactive | inactive
13 | CO[C@@H](C(=O)N[C@H]1CCCCNC1=O)[C@H](O)[C@@H](O)[C@H](O)/C=C/C(C)C |  | inactive | inactive
14 | C[C@H](O)[C@@H](O)[C@@H](O)C[C@@H](O)c1coc(Cc2cnco2)n1 |  | inactive | inactive
15 | CCCCCCCCCCCCCC(=O)O[C@@H](C)[C@@H](O)[C@@H](O)C[C@@H](O)c1coc(Cc2cnco2)n1 | 0.8 (≈ 1.57 µM) | inactive | 
